Published values from different studies.
Compare with care: the assays were run in different laboratories.
MRGPRX2: Mas-related G-protein coupled receptor member X2 (MRGPRX2, Homo sapiens, UniProt Q96LB1)

Compound	target	assay	endpoint	result
Nc1ncc(-c2nc(N3CCOCC3)nc(N3CCOCC3)n2)c(C(F)F)n1	Phosphatidylinositol 4,5-bisphosphate 3-kinase catalytic subunit alpha isoform (PIK3CA, Homo sapiens, UniProt P42336)	ligand displacement, TR-FRET	IC50	21.9 nM
NC(=O)[C@@H]1CCCN1C(=O)[C@H](CCC(=O)O)NC(=O)[C@@H]1CCC(=O)N1	MRGPRX2	calcium signal, agonist	EC50	> 20000 nM
CC(=O)[C@H]1CC[C@H]2[C@@H]3CCC4=CC(=O)CC[C@]4(C)[C@H]3CC[C@]12C	Steroid 17-alpha-hydroxylase/17,20 lyase (CYP17A1, Homo sapiens, UniProt P05093)	binding, absorbance	Kd	740 nM
CCCc1cc(C)[nH]c(=O)c1CNC(=O)c1cc(-c2ccc(N3CCN(CCCCc4cn(CCN5C(=O)\C(=C/C=C/C=C6/N(CCC(=O)OCOC(C)=O)c7ccc(C(=O)OCOC(C)=O)cc7C6(C)C)C(=O)N(CC)C5=O)nn4)CC3)nc2)cc2c1cnn2C(C)C	Histone-lysine N-methyltransferase EZH2 (EZH2, Homo sapiens, UniProt Q15910)	enzyme activity, inhibitor, radiometric	IC50	21 nM
Cc1cc2c(cc1Br)NC(=O)/C2=N/N=C1/C(=O)Nc2cc(Br)c(C)cc21	Glycogen synthase kinase-3 beta (GSK3B, Homo sapiens, UniProt P49841)	enzyme activity, inhibitor	IC50	~0.03 nM
C[C@@H](O)[C@@H]1NC(=O)[C@H](CCCCN)NC(=O)[C@H](Cc2c[nH]c3ccccc23)NC(=O)[C@H](Cc2ccccc2)NC(=O)[C@H](Cc2ccccc2)NC(=O)[C@H](CC(N)=O)NC(=O)[C@H](CCCCN)NC(=O)[C@@H](NC(=O)[C@@H]2CCCN2)CSSC[C@@H](C(=O)N[C@@H](CCCCN)C(=O)O)NC(=O)[C@H](CO)NC(=O)[C@H](CO)NC(=O)[C@H](Cc2ccccc2)NC1=O	MRGPRX2	calcium signal, agonist	EC50	79.4 nM
C/C=C1\NC(=O)[C@H](C)NC(=O)[C@@H](NC(=O)[C@@H](Cc2ccc(O)cc2)NC(=O)[C@@H](NC(=O)/C(C)=C/C)C(C)C)[C@@H](C)OC(=O)[C@H](CC[S+](C)[O-])NC(=O)[C@@H](CCC(=O)O)NC1=O (stereo partly drawn)	Chymotrypsin-like elastase family member 1 (CELA1, Sus scrofa, UniProt P00772)	enzyme activity, inhibitor, absorbance	IC50	7280 nM
CC[C@H](C)[C@H](NC(=O)[C@H](CCC(=O)O)NC(=O)[C@H](CCC(=O)O)NC(=O)[C@H](C)NC(C)=O)C(=O)N[C@@H](CCC(=O)O)C(=O)O	MRGPRX2	calcium signal, agonist	EC50	> 20000 nM
C/C(=C\[N+](=O)[O-])c1ccccc1	OYE1 (Saccharomyces pastorianus, UniProt Q02899)	binding, absorbance	Kd	170000 nM
